Experiments:
Interstitial collagenase = target: T1, Interstitial collagenase (Homo sapiens, UniProt P03956); assay: Inhibition of Matrix metalloprotease-1 (MMP-1)
T1 sequence (P03956 whole entry): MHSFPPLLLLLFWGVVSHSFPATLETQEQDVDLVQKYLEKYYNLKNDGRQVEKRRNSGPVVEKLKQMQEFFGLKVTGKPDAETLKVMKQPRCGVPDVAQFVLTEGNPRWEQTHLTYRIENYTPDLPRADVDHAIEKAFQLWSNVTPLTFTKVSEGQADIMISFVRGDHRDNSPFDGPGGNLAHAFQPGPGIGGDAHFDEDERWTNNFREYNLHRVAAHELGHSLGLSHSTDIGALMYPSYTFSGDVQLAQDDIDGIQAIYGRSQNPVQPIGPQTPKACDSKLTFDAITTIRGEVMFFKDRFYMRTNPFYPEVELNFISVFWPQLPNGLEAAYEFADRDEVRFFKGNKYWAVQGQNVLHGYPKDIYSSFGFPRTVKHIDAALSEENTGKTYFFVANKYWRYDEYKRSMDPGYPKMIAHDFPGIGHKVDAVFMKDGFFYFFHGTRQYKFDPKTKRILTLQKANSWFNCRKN
In short: (§1)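 Inhibition is reported as Ki (nM) against each isolated MMP. Each value comes from a single determination, with no replicates.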

[1] = target: Disintegrin and metalloproteinase domain-containing protein 17 (Sus scrofa, UniProt O77636); assay: Inhibition of porcine Tumor necrosis factor- alpha converting enzyme (TACE, ADAM17)
[2] = target: Disintegrin and metalloproteinase domain-containing protein 17 (Homo sapiens, UniProt P78536); assay: Effect on TNF-Alpha release in LPS-stimulated human whole blood assay; assay type: functional, tissue-based
[3] = target: 72 kDa type IV collagenase (Homo sapiens, UniProt P08253); assay: inhibition of Matrix metalloprotease-2 (MMP-2); in short: as §1
Mus musculus [4] = assay: Compound was tested for anti TNF-alpha activity using LPS mouse model at 10 mg/kg p.o.; assay type: functional; conditions: route oral
[5] = target: Matrix metalloproteinase-9 (Homo sapiens, UniProt P14780); assay: Inhibition of Matrix metalloprotease-9 (MMP-9); in short: as §1
Caco-2 = assay: Permeability action in Caco-2 cells; assay type: functional, Homo sapiens
Collagenase 3 = Collagenase 3 (Homo sapiens, UniProt P45452); assay: Inhibition of Matrix metalloprotease-13 (MMP-13); in short: as §1
Mus musculus [6] = assay: Compound was tested for anti TNF-alpha activity using LPS mouse model at 5 mg/kg p.o.; assay type: functional; conditions: route oral

Matrix metalloproteinase-9, sequence (P14780 whole entry): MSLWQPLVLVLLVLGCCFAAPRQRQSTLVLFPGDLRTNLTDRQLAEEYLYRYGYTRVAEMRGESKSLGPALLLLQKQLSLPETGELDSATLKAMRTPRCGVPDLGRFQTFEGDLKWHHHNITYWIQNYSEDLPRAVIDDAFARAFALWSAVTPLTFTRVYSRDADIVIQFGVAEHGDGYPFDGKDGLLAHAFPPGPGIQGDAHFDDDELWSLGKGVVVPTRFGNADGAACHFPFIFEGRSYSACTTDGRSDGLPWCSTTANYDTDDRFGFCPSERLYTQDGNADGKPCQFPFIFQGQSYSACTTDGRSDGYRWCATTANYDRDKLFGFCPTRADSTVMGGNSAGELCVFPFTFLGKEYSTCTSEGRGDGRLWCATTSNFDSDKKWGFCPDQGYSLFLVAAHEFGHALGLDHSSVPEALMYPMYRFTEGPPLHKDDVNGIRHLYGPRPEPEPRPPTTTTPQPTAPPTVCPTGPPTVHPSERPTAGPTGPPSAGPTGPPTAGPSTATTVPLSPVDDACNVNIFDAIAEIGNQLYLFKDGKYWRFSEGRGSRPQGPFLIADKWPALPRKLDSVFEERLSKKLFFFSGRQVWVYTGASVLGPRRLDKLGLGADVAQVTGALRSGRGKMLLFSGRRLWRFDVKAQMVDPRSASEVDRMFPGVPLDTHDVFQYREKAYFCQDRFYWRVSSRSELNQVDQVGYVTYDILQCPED
72 kDa type IV collagenase, sequence (P08253 whole entry): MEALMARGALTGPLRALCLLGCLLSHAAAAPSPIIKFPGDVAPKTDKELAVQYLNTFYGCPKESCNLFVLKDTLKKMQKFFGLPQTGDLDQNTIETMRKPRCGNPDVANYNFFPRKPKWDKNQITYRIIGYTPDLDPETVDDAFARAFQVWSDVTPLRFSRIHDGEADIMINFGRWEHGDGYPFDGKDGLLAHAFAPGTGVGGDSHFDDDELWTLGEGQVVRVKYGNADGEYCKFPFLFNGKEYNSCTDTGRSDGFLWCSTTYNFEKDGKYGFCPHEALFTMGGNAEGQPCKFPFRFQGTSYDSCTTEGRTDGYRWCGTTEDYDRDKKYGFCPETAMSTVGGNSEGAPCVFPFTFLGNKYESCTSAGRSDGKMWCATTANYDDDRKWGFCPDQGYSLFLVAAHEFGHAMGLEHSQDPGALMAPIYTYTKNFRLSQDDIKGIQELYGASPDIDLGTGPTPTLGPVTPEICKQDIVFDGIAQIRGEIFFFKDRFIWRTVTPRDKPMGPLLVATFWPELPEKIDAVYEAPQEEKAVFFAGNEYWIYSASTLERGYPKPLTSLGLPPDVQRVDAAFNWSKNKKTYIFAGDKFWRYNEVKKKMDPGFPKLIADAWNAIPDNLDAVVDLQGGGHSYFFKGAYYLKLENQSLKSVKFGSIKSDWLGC
Disintegrin and metalloproteinase domain-containing protein 17 (Sus scrofa, UniProt O77636), sequence (O77636 whole entry, the tested form may be a part): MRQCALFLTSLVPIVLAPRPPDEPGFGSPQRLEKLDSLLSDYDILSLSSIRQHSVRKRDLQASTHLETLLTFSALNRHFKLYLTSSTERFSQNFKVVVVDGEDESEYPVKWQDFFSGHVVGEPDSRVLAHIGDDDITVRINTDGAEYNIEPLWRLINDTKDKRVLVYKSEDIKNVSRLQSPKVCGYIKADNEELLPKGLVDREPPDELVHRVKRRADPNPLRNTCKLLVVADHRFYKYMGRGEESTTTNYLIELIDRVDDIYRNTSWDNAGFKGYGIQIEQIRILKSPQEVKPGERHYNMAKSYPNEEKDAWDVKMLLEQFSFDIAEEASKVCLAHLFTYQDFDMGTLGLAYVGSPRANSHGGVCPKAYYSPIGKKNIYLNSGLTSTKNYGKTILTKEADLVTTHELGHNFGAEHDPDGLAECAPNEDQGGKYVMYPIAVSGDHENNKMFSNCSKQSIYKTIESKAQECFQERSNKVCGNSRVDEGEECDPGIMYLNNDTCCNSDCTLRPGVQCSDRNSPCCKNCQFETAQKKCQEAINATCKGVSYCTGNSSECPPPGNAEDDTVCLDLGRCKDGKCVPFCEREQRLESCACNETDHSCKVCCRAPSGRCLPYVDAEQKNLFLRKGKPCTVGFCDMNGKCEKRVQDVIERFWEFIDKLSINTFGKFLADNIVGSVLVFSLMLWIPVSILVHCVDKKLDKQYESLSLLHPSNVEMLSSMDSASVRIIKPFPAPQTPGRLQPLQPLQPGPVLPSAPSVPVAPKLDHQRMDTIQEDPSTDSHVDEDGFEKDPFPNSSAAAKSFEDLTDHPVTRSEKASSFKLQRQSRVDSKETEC
Disintegrin and metalloproteinase domain-containing protein 17 (Homo sapiens, UniProt P78536), sequence (P78536 whole entry, the tested form may be a part): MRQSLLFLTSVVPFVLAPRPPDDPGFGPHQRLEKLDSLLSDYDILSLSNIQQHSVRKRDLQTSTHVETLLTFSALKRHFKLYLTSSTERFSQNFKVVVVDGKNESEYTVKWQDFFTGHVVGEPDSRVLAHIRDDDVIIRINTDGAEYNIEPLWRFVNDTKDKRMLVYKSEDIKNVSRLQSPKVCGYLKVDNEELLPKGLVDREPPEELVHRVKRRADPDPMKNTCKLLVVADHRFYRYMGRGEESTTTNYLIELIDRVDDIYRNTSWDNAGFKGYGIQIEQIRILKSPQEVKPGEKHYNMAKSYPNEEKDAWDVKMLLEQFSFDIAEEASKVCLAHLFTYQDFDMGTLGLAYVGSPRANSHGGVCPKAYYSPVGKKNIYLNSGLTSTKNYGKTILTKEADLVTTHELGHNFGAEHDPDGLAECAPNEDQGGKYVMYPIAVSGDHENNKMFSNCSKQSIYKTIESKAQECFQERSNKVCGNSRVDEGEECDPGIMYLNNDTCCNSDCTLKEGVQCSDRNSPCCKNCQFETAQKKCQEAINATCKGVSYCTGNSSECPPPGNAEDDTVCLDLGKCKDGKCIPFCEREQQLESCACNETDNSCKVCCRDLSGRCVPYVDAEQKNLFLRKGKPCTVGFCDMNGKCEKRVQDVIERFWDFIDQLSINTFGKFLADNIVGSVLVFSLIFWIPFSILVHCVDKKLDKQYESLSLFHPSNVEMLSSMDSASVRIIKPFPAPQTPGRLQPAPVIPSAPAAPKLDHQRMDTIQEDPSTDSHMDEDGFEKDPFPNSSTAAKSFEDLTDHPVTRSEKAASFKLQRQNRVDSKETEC

SMILES	Ki (Interstitial collagenase)	IC50 [1]	IC50 [2]	Ki [3]	inhibition in vivo at 10 mg/kg (Mus musculus [4])	Ki [5]	Caco-2 Papp (Caco-2)	Ki (Collagenase 3)	ED50 (Mus musculus [4])	inhibition in vivo at 5 mg/kg (Mus musculus [6])
Cc1cc(COc2ccc(S(=O)(=O)CC3CN(C(C)C)CCC3C(=O)NO)cc2)c2ccccc2n1 (stereo not given)	> 4900 nM	1.5 nM	230 nM	> 3300 nM	38%	> 2100 nM	0.1 ×10⁻⁶ cm/s	> 5000 nM		
Cc1cc(COc2ccc(S(=O)(=O)CC3(CC(=O)NO)CCCN3C)cc2)c2ccccc2n1 (stereo not given)	> 4900 nM	2.9 nM	> 3000 nM	> 3300 nM		> 2100 nM	1.6 ×10⁻⁶ cm/s	3270 nM		
Cc1cc(COc2ccc(S(=O)(=O)CC3CCNCC3C(=O)NO)cc2)c2ccccc2n1 (stereo not given)	> 4900 nM	< 1.5 nM	250 nM	> 3300 nM		> 2100 nM	0.1 ×10⁻⁶ cm/s	> 5000 nM		
CONC(=O)[C@H]1CCCN(C)[C@@H]1C(=O)Nc1ccc(OCc2cc(C)nc3ccccc23)cc1	> 4900 nM	6.2 nM	20 nM	> 3300 nM	> 50%	> 2100 nM	2.1 ×10⁻⁶ cm/s		3 mg/kg	
Cc1cc(COc2ccc(S(=O)(=O)CC3(CC(=O)NO)CCCN(CC(C)C)C3)cc2)c2ccccc2n1 (stereo not given)	> 4900 nM	3.3 nM	2500 nM	> 3300 nM		> 2100 nM	0.7 ×10⁻⁶ cm/s	> 5000 nM		25%
Cc1cc(COc2ccc(S(=O)(=O)CC3(CC(=O)NO)CCCO3)cc2)c2ccccc2n1 (stereo not given)	> 4900 nM	1 nM	913 nM	> 3300 nM		> 2100 nM	5 ×10⁻⁶ cm/s	> 5000 nM		57%
Cc1cc(COc2ccc(S(=O)(=O)CC3NCCCC3C(=O)NO)cc2)c2ccccc2n1 (stereo not given)	> 4900 nM	< 1 nM	240 nM	> 3300 nM		> 2100 nM	0.1 ×10⁻⁶ cm/s	754 nM		
Cc1cc(COc2ccc(S(=O)(=O)CC3(CC(=O)NO)CCCCN3C)cc2)c2ccccc2n1 (stereo not given)	> 4900 nM	5.1 nM	> 3000 nM	> 3300 nM		> 2100 nM	5.1 ×10⁻⁶ cm/s	> 5000 nM		
Cc1cc(COc2ccc(S(=O)(=O)CC3CN(C)CCC3C(=O)NO)cc2)c2ccccc2n1 (stereo not given)	> 4900 nM	< 1.9 nM	190 nM	> 3300 nM		> 2100 nM	0.1 ×10⁻⁶ cm/s	> 5000 nM		
Cc1cc(COc2ccc(S(=O)(=O)CC3(CC(=O)NO)CCCN(C(C)C)C3)cc2)c2ccccc2n1 (stereo not given)	> 4900 nM	2.7 nM	506 nM	> 3300 nM		> 2100 nM	0.2 ×10⁻⁶ cm/s	> 5000 nM		
Cc1cc(COc2ccc(S(=O)(=O)CC3(CC(=O)NO)CCCC3)cc2)c2ccccc2n1	> 4900 nM	< 0.8 nM	420 nM	1570 nM		1510 nM	18 ×10⁻⁶ cm/s	804 nM		
Cc1cc(COc2ccc(S(=O)(=O)CC3(CC(=O)NO)CCN(C(C)C)C3)cc2)c2ccccc2n1 (stereo not given)	> 4900 nM	1.6 nM	77 nM	1330 nM		2100 nM	0.2 ×10⁻⁶ cm/s	653 nM		37%
CCC(C)N1CCCCC1(CC(=O)NO)CS(=O)(=O)c1ccc(OCc2cc(C)nc3ccccc23)cc1 (stereo not given)	> 4900 nM	< 48 nM		> 3300 nM		> 5000 nM				
Cc1cc(COc2ccc(S(=O)(=O)CC3(CC(=O)NO)CCNC3)cc2)c2ccccc2n1 (stereo not given)	> 4900 nM	1.5 nM	76 nM	> 3300 nM		> 2100 nM	0.1 ×10⁻⁶ cm/s	3270 nM		34%
Cc1cc(COc2ccc(S(=O)(=O)CC3(CC(=O)NO)CCCN3CC(C)C)cc2)c2ccccc2n1 (stereo not given)	> 4900 nM	20 nM		1330 nM		> 2100 nM	0.7 ×10⁻⁶ cm/s	> 5000 nM		
Cc1cc(COc2ccc(S(=O)(=O)CC3(CC(=O)NO)CCCNC3)cc2)c2ccccc2n1 (stereo not given)	> 4900 nM	2.8 nM	123 nM	> 3300 nM		> 2100 nM	0.1 ×10⁻⁶ cm/s	> 5000 nM		31%

SMILES	Ki (Interstitial collagenase)	IC50 [1]	IC50 [2]	Ki [3]	inhibition in vivo at 10 mg/kg (Mus musculus [4])	Ki [5]	Caco-2 Papp (Caco-2)	Ki (Collagenase 3)	ED50 (Mus musculus [4])	inhibition in vivo at 5 mg/kg (Mus musculus [6])
Cc1cc(COc2ccc(S(=O)(=O)CC3(CC(=O)NO)CCNCC3)cc2)c2ccccc2n1	> 4900 nM	14 nM		> 3300 nM		> 2100 nM	0.1 ×10⁻⁶ cm/s	> 5000 nM		57%
Cc1cc(COc2ccc(S(=O)(=O)CC3(CC(=O)NO)CCCCN3)cc2)c2ccccc2n1 (stereo not given)	> 4900 nM	< 1 nM	632 nM	> 3300 nM		> 2100 nM	1.7 ×10⁻⁶ cm/s	753 nM		50%
Cc1cc(COc2ccc(S(=O)(=O)CC3(CC(=O)NO)CCOCC3)cc2)c2ccccc2n1	> 4900 nM	< 1 nM	258 nM	> 3300 nM		> 2100 nM		> 5000 nM		
Cc1cc(COc2ccc(S(=O)(=O)CC3CCN(C(C)C)CC3C(=O)NO)cc2)c2ccccc2n1 (stereo not given)	> 4900 nM	< 11 nM	> 1000 nM	> 3300 nM		> 2100 nM	0.65 ×10⁻⁶ cm/s	> 5000 nM		
Cc1cc(COc2ccc(S(=O)(=O)CC3(CC(=O)NO)CCN(C)CC3)cc2)c2ccccc2n1	> 4900 nM	< 2 nM	102 nM	> 3300 nM		> 2100 nM	0.2 ×10⁻⁶ cm/s	2610 nM		
Cc1cc(COc2ccc(S(=O)(=O)CC3(CC(=O)NO)CCN(CC(C)C)C3)cc2)c2ccccc2n1 (stereo not given)	> 4900 nM	2.6 nM	161 nM	2170 nM		> 2100 nM	0.8 ×10⁻⁶ cm/s	603 nM		22%
Cc1cc(COc2ccc(S(=O)(=O)CC3CCN(C)CC3C(=O)NO)cc2)c2ccccc2n1 (stereo not given)	> 4900 nM	6.5 nM	510 nM	> 3300 nM		> 2100 nM	0.2 ×10⁻⁶ cm/s	> 5000 nM		
Cc1cc(COc2ccc(S(=O)(=O)CC3(CC(=O)NO)COC3)cc2)c2ccccc2n1	> 4900 nM	1 nM	595 nM	> 3300 nM		> 2100 nM		> 5000 nM		
Cc1cc(COc2ccc(S(=O)(=O)CC3C(C(=O)NO)CCCN3C)cc2)c2ccccc2n1 (stereo not given)	> 4900 nM	< 1.1 nM	> 3000 nM	> 3300 nM		> 2100 nM		> 5000 nM		
CC(=O)N1CCCC1(CC(=O)NO)CS(=O)(=O)c1ccc(OCc2cc(C)nc3ccccc23)cc1 (stereo not given)	> 4900 nM	660 nM		> 3300 nM		> 2100 nM	0.6 ×10⁻⁶ cm/s	> 5000 nM		
CCCCCN1CCC(CC(=O)NO)(CS(=O)(=O)c2ccc(OCc3cc(C)nc4ccccc34)cc2)C1 (stereo not given)	> 4900 nM	3.4 nM	418 nM	> 3300 nM		> 2100 nM		1760 nM		22%
Cc1cc(COc2ccc(S(=O)(=O)CC3(CC(=O)NO)CCCN3)cc2)c2ccccc2n1 (stereo not given)	> 4900 nM	1 nM	403 nM	> 3300 nM		> 2100 nM	0.4 ×10⁻⁶ cm/s	> 5000 nM		19%
Cc1cc(COc2ccc(S(=O)(=O)CC3(CC(=O)NO)CCC3)cc2)c2ccccc2n1	> 4900 nM	< 1 nM	223 nM	2570 nM		> 2100 nM	4.9 ×10⁻⁶ cm/s	753 nM		86%
Cc1cc(COc2ccc(S(=O)(=O)CC3(CC(=O)NO)CCCN(C)C3)cc2)c2ccccc2n1 (stereo not given)	> 4900 nM	3.6 nM	208 nM	> 3300 nM		> 2100 nM	0.2 ×10⁻⁶ cm/s	3870 nM		49%
Cc1cc(COc2ccc(S(=O)(=O)CC3(CC(=O)NO)CCCCC3)cc2)c2ccccc2n1	> 4900 nM	< 1 nM	867 nM	1400 nM		> 2100 nM	22 ×10⁻⁶ cm/s	1210 nM		59%
Cc1cc(COc2ccc(S(=O)(=O)CC3(CC(=O)NO)CCN(C)C3)cc2)c2ccccc2n1 (stereo not given)	> 4900 nM	3.2 nM	109 nM	> 3300 nM		> 2100 nM	0.3 ×10⁻⁶ cm/s	> 5000 nM		28%

Source: ChEMBL document CHEMBL1137180, “Synthesis and structure-activity relationship of a novel sulfone series of TNF-alpha converting enzyme inhibitors” (Bioorg Med Chem Lett, 2004)
